The Ki is the dissociation constant of the complex between target and ligand, obtained from inhibition or displacement. Broadly, the logD is lipophilicity at a set pH, counting ionised and neutral species.

Twelve molecules from ChEMBL document CHEMBL2176925, “Novel ¹⁸F-labeled benzoxazole derivatives as potential positron emission tomography probes for imaging of cerebral β-amyloid plaques in Alzheimer's disease” (J Med Chem, 2012) can be followed below.

Activity calls are given as the source filed them. The calls are words filed in the database; no cut-off is given here.

Data set [1] can be described thus: Displacement of [125I]TZDM from amyloid beta (1 to 40) fibrils. Background: Displacement assays read how much labelled ligand stays bound in the presence of the test substance.
Data set [2] relates to Brain. Description: Drug uptake in iv dosed ICR mouse brain. As to conditions: in vivo. It is filed as ADME, organism-based.
A short description of data set [3]: Displacement of [125I]IMPY from amyloid beta (1 to 42) fibrils after 2 hrs by gamma-counting analysis. Put shortly:
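Competition binding with aggregated Aβ1-42 fibrils (60 nM final) and [125I]IMPY. Inhibitors were tested at 10⁻⁵–10⁻¹⁰ M (in ethanol) in 0.2 M PBS, pH 7.4, 1 mL, for 2 h at 37 °C with shaking. Nonspecific binding was defined with 1 μM IMPY. Bound ligand was collected by GF/B filtration and γ-counted. Ki was derived from IC50 via Cheng–Prusoff.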

Data set [4] can be described thus: n-Octanol-PBS buffer partition coefficient, log D of the compound at 370 kBq after 3 mins at pH 7.4. Format: physicochemical. Put shortly:
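For log D, tubes containing n-octanol and PBS were vortexed 3 min at room temperature and centrifuged 5 min at 3000 rpm. Weighed samples of the octanol (100 μL) and buffer (500 μL) layers were counted. Log D is the log of the ratio of counts per gram, octanol to PBS.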

Data set [5] has as its system Brain. Description: Ratio of drug uptake in brain at 2 mins to drug uptake in brain at 60 mins in ddY mouse at 370 kBq/100 ul, iv. It is filed as ADME, organism-based. The following applies: in vivo. Put shortly:
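Tail-vein injection of 370 kBq/100 μL (saline, 5% EtOH) into male ddY mice (5 weeks, 20−22 g, n = 5). Brain excised at 2 and 60 min, weighed and γ-counted against diluted injectate. Uptake is %ID/g, and the ratio is brain at 2 min divided by brain at 60 min.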

For data set [6], the system named is Brain. The experiment in a line: Drug uptake in ddY mouse brain at 370 kBq/100 ul, iv assessed per organ at 60 mins by gamma-counting analysis. Format: ADME, organism-based. As to conditions: in vivo, 1 h.
For data set [7], the system named is Brain. Description: Drug uptake in ddY mouse brain at 370 kBq/100 ul, iv assessed per organ at 2 mins by gamma-counting analysis. Format: ADME, organism-based. As to conditions: in vivo.
Data set [8] addresses Amyloid-beta precursor protein (Homo sapiens) (UniProt P05067). The experiment in a line: Binding affinity to amyloid beta plaques in […] brain at 370 kBq/100 ul after 1 hr by immunohistochemical staining method. The following applies: tested as the 18F-labelled form. Put shortly:
(§1)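 In vitro autoradiography on paraffin sections. Mouse: Tg C57BL6 APPswe/PSEN1 and wild-type, both 12 months old. Human: AD (person) and normal (person). Sections were deparaffinized through xylene and graded ethanol, held in PBS (0.2 M, pH 7.4) for 30 min, then incubated with tracer (370 kBq/100 μL) for 1 h at room temperature. Washes were 50% ethanol then water. Plates were exposed overnight. Plaques were confirmed by thioflavin-S or monoclonal Aβ1-42 antibody immunostaining.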

The target is the same in data set [9]. The experiment in a line: Binding affinity to amyloid beta plaques in […] brain at 370 kBq/100 ul after 1 hr by autoradiographic analysis. The following applies: tested as the 18F-labelled form. Put shortly:
as §1

Data set [10] is filed under the species Mus musculus. Description: Binding affinity to amyloid beta plaques in transgenic C57BL6 mouse brain expressing APP Swedish mutant/PSEN1 at 370 kBq/100 ul after 1 hr by thioflavinS-staining method. It is filed as tissue-based. The following applies: tested as the 18F-labelled form. Put shortly:
as §1

The species named for data set [11] is Mus musculus. Description: Binding affinity to amyloid beta plaques in transgenic C57BL6 mouse brain expressing APP Swedish mutant/PSEN1 at 370 kBq/100 ul after 1 hr by autoradiographic analysis. Format: tissue-based. As to conditions: tested as the 18F-labelled form. Put shortly:
as §1

For data set [12], the system named is Mus musculus. The experiment in a line: Binding affinity to amyloid beta plaque in transgenic C57BL6 mouse hippocampus expressing APP Swedish mutant at 40.7 MBq, iv after 30 mins by thioflavinS-staining method. It is filed as functional, organism-based. Further details: dose or concentration left out as unconfirmed. The following applies: tested as the 18F-labelled form. Put shortly: (§2)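 Ex vivo: Tg2576 (C57BL6, APPsw) mice, 18 months old, and age-matched wild-type mice. Each received 40.7 MBq of tracer in 100 μL saline with 5% EtOH iv via the femoral vein and was decapitated 30 min later. Brains were frozen in dry ice and cut into 20 μm sections. Sections were exposed to an imaging plate for 8 h, then the same sections were stained with thioflavin-S.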

Data set [13] concerns Mus musculus. Description: Binding affinity to amyloid beta plaque in transgenic C57BL6 mouse cortex expressing APP Swedish mutant at 40.7 MBq, iv after 30 mins by thioflavinS-staining method. Format: functional, organism-based. Further details: dose or concentration left out as unconfirmed. The following applies: tested as the 18F-labelled form. Put shortly: as §2
The subject of data set [14] is Mus musculus. The experiment in a line: Binding affinity to amyloid beta plaque in transgenic C57BL6 mouse hippocampus expressing APP Swedish mutant/PSEN1 at 40.7 MBq, iv after 30 mins by autoradiographic analysis. It is filed as functional, organism-based. The following applies: 40.7 M, tested as the 18F-labelled form.
Data set [15] concerns Mus musculus. The experiment in a line: Binding affinity to amyloid beta plaque in transgenic C57BL6 mouse cortex expressing APP Swedish mutant/PSEN1 at 40.7 MBq, iv after 30 mins by autoradiographic analysis. Format: functional, organism-based. The following applies: 40.7 M, tested as the 18F-labelled form.
The test system of data set [16] is Brain. Description: Drug uptake in ddY mouse brain at 370 kBq/100 ul, iv at 60 mins by gamma-counting analysis. Format: ADME, organism-based. The following applies: in vivo, 1 h. Put shortly: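 Normal male ddY mice (5 weeks, 20−22 g, n = 5) received 370 kBq of tracer in 100 μL saline with 5% EtOH via tail vein. Mice were sacrificed at set times after injection, and organs were excised, weighed and γ-counted against diluted injectate aliquots. Values are %ID per gram, except stomach and intestine as %ID per organ, given as mean ± SD of 5 mice.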

Amyloid-beta precursor protein (Homo sapiens), sequence (P05067 whole entry): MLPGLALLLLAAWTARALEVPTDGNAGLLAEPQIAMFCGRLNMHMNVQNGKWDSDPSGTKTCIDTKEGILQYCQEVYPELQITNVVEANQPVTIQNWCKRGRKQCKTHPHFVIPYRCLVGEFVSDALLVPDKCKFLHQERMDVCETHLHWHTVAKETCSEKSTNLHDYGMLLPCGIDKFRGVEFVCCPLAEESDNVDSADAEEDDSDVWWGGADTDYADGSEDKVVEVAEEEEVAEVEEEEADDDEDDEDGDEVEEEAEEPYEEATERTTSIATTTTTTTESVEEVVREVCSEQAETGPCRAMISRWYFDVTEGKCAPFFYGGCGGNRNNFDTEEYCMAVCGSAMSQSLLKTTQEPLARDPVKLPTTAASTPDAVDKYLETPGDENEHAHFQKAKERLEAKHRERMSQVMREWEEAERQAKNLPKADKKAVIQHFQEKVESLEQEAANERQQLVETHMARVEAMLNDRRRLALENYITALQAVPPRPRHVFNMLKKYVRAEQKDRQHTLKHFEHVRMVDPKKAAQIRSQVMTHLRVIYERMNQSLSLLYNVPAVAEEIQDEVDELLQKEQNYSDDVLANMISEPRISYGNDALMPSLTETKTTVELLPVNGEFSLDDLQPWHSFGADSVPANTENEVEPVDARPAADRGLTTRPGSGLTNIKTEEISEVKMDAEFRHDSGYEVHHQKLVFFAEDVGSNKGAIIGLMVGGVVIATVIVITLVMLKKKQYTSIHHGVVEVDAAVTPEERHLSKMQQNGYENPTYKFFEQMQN

`CNc1ccc(-c2cc3cc([125I])ccc3o2)cc1` had a Ki in data set [1] of 0.4 nM. The same molecule had a Drug uptake in data set [2] of under 1.5 %ID.
Turning to `CNc1ccc(-c2cc3cc(OCCOCCOCC[18F])ccc3o2)cn1`, the Ki in data set [3] worked out at 2.4 nM. In data set [4], this molecule had a logD at 0.05 h of 3.11. The Ratio in data set [5] turned out to be 2.34.
On the same counts, the results for `CNc1ccc(-c2cc3cc(OCCOCCOCC[18F])ccc3o2)cc1` are 3.9 nM, 3.73 and 2.11.
Consider `CN(C)c1ccc(-c2nc3ccc([125I])cc3o2)cc1`, for which the Ki in data set [3] and in [1] was 0.8 nM throughout. This molecule yielded a logD at 0.05 h in [4] of 2.09. The Ratio in data set [5] came to 1.13. Also, the Drug uptake is listed as 1.26 %ID in data set [6] and 1.43 %ID in data set [7].
In turn, `Oc1ccc(-c2cc3cc([125I])ccc3o2)cc1` displayed a Ki in data set [1] of 0.4 nM. Moreover, the Drug uptake in [2] is under 1.5 %ID.
For the molecule `CNc1ccc(-c2nc3cc(OCCOCCOCCF)ccc3o2)cc1`, the result in data set [8], in [9], in data set [10], in [11], in [12] and in data set [13] was Active. Also, the outcome in [14] and in data set [15] was Active. The molecule further returned a Ki in data set [3] of 9.3 nM.
The molecule `CN(C)c1ccc(-c2cc3ccc([125I])cc3o2)cc1` displayed a Ki in [1] of 0.4 nM. In [2], this molecule returned a Drug uptake of under 1.5 %ID.
`CN(C)c1ccc(-c2cc3cc(OCCOCCOCC[18F])ccc3o2)cn1`: in data set [3], the affinity corresponds to a Ki of 1 nM. This molecule also displayed a logD at 0.05 h in [4] of 2.32. In addition, the Ratio in [5] is reported as 2.11.
`CN(C)c1ccc(-c2nc3cc(OCCOCCOCCF)ccc3o2)cc1`: the outcome in [8], in data set [9], in [10], in data set [11], in data set [12] and in [13] was Active. Besides, the result in [14] and in data set [15] was Active. In [3], the Ki is 3.9 nM.
In data set [1], `CN(C)c1ccc(-c2cc3cc([125I])ccc3o2)cc1` showed a Ki of 0.4 nM. Moreover, the Drug uptake in [2] is under 1.5 %ID.
`CN(C)c1ccc(-c2cc3cc(OCCOCCOCC[18F])ccc3o2)cc1` had a Ki in data set [3] of 2 nM. Moreover, the logD at 0.05 h in [4] was 2.94. Moreover, the Ratio in [5] came out at 1.03.
As to `CNc1ccc(/C=C/c2ccc(OCCOCCOCC[18F])nc2)cc1` [FLORBETAPIR F 18], affinity in data set [3] was put at a Ki of 2.87 nM. Besides, in [16], the Drug uptake stood at 1.88 % ID/g. The Ratio in [5] was 3.9.
